Laboratory results as given in PubChem BioAssay AID504768 (Southern Research Specialized Biocontainment Screening …, 2011).
The source made the active and inactive calls.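 The calls were made as follows: active = phage lysis blocked by at least 50% at any tested concentration; inactive = the rest.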

Test: K1F phage lysis inhibition in UTI89, confirmation, capsule biogenesis inhibitor project, UTI89 strain, C7 control, set 4 (AID 504768)
Settings: E. coli UTI89 K1F phage lysis inhibition, OD600; series mostly up to 300 µM; inhibition of phage lysis: at the top concentration
In short: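 Test system: E. coli UTI89 K1 and kpsM mutant | Medium: LB broth, overnight cultures diluted 1:100 | Probe or stimulus: K1F phage infection | Compound dosing: DMSO at 1% final | Times: 1.25 h compound pre-incubation at 37 °C shaking, lysis read 3 h post-phage | Technique: OD600 absorbance | Benchmarks: Phage-resistant kpsM mutant culture as control | Replication: Quadruplicate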

Inhibition of phage lysis, inactive:
O=C(Nc1nc2c(F)cc(F)cc2s1)c1cccnc1 0%, O=C(Nc1nc2c(F)cc(F)cc2s1)c1ccncc1 0%, Cc1cc(C)c2nc(NC(=O)c3ccccn3)sc2c1 0%, O=C(Nc1nc2ccccc2s1)c1cccnc1 0%, O=C(Nc1nc2c(Cl)cc(Cl)cc2s1)c1ccccn1 0%, O=C(Nc1nc2c(F)cccc2s1)c1ccccn1 0%, O=C(Nc1nc2ccc(F)cc2s1)c1ccccn1 0%, O=C(Nc1nc2ccccc2s1)c1ccncc1 0%, O=C(Nc1nc2c(F)cc(F)cc2s1)c1ccccc1 0%
